Measurements as given in ChEMBL document CHEMBL1955778, “Design and synthesis of novel 7-aminoquinazoline derivatives: antitumor and anticonvulsant activities” (Bioorg Med Chem Lett, 2012).
The source made the active and inactive calls. The calls are words filed in the database; no cut-off is given here.

Legend:
[1] = system: HCT-15; experiment: Growth inhibition of human HCT15 cells at 10 uM relative to control; assay type: functional; settings: read-out: GI
Procedure, shortened: (§1)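 Each cell line in a 60-line human tumour panel exposed to one 10 μM concentration. Growth inhibition percentage computed as 100 minus the percentage activity relative to control.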

[2] = system: CAKI-1; experiment: Growth inhibition of human CAKI-1 cells at 10 uM relative to control; assay type: functional; settings: read-out: GI; procedure, shortened: as §1
[3] = system: Mus musculus; experiment: Anticonvulsant activity in mouse assessed as protection against pentylenetetrazol-induced seizure at 1 mmol/kg, ip administered 30 min prior to pentylenetetrazol-challenge measured after 60 mins relative to control; assay type: functional
[4] = system: T47D; experiment: Growth inhibition of human T47D cells at 10 uM relative to control; assay type: functional; settings: read-out: GI
Procedure, shortened: (§2)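 Single-dose screen across the 60-cell-line human tumor panel at 10 μM. Growth inhibition is reported as a percentage, taken as 100 minus the % growth relative to untreated control.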

[5] = system: SR; experiment: Growth inhibition of human SR cells at 10 uM relative to control; assay type: functional; settings: read-out: GI; procedure, shortened: as §2
[6] = system: Malme-3M; experiment: Growth inhibition of human MALME-3M cells at 10 uM relative to control; assay type: functional; settings: read-out: GI; procedure, shortened: as §1
[7] = system: MOLT-4; experiment: Growth inhibition of human MOLT4 cells at 10 uM relative to control; assay type: functional; settings: read-out: GI; procedure, shortened: as §1
[8] = system: HOP-62; experiment: Growth inhibition of human HOP62 cells at 10 uM relative to control; assay type: functional; settings: read-out: GI; procedure, shortened: as §1
[9] = system: SNB-75; experiment: Growth inhibition of human SNB75 cells at 10 uM relative to control; assay type: functional; settings: read-out: GI; procedure, shortened: as §2
[10] = system: M14; experiment: Growth inhibition of human M14 cells at 10 uM relative to control; assay type: functional; settings: read-out: GI; procedure, shortened: as §1
[11] = system: NCI-H23; experiment: Growth inhibition of human NCI-H23 cells at 10 uM relative to control; assay type: functional; settings: read-out: GI; procedure, shortened: as §1
[12] = system: NCI-H226; experiment: Growth inhibition of human NCI-H226 cells at 10 uM relative to control; assay type: functional; settings: read-out: GI; procedure, shortened: as §1
[13] = system: RPMI-8226; experiment: Growth inhibition of human RPMI8226 cells at 10 uM relative to control; assay type: functional; settings: read-out: GI; procedure, shortened: as §1
[14] = system: MDA-MB-231; experiment: Growth inhibition of human MDA-MB-231 cells at 10 uM relative to control; assay type: functional; settings: read-out: GI; procedure, shortened: as §1
[15] = system: KM12; experiment: Growth inhibition of human KM12 cells at 10 uM relative to control; assay type: functional; settings: read-out: GI; procedure, shortened: as §1
[16] = system: Mus musculus; experiment: Anticonvulsant activity in mouse assessed as protection against strychnine-induced seizure at 1 mmol/kg, ip administered 30 min prior to strychnine-challenge measured after 60 mins relative to control; assay type: functional
[17] = system: HT-29; experiment: Growth inhibition of human HT-29 cells at 10 uM relative to control; assay type: functional; settings: read-out: GI; procedure, shortened: as §1
[18] = system: CCRF-CEM; experiment: Growth inhibition of human CCRF-CEM cells at 10 uM relative to control; assay type: functional; settings: read-out: GI; procedure, shortened: as §1
[19] = system: UACC-62; experiment: Growth inhibition of human UACC62 cells at 10 uM relative to control; assay type: functional; settings: read-out: GI; procedure, shortened: as §2
[20] = system: EKVX; experiment: Growth inhibition of human EKVX cells at 10 uM relative to control; assay type: functional; settings: read-out: GI; procedure, shortened: as §1
[21] = system: SF-268; experiment: Growth inhibition of human SF268 cells at 10 uM relative to control; assay type: functional; settings: read-out: GI; procedure, shortened: as §1
[22] = system: U-251; experiment: Growth inhibition of human U251 cells at 10 uM relative to control; assay type: functional; settings: read-out: GI; procedure, shortened: as §2
[23] = system: K562; experiment: Growth inhibition of human K562 cells at 10 uM relative to control; assay type: functional; settings: read-out: GI; procedure, shortened: as §1
[24] = system: LOX IMVI; experiment: Growth inhibition of human LOXIMVI cells at 10 uM relative to control; assay type: functional; settings: read-out: GI; procedure, shortened: as §1
[25] = system: NCI-H322M; experiment: Growth inhibition of human NCI-H322M cells at 10 uM relative to control; assay type: functional; settings: read-out: GI; procedure, shortened: as §1
[26] = system: SK-MEL-5; experiment: Growth inhibition of human SK-MEL-5 cells at 10 uM relative to control; assay type: functional; settings: read-out: GI; procedure, shortened: as §1
[27] = system: MCF7; experiment: Growth inhibition of human MCF7 cells at 10 uM relative to control; assay type: functional; settings: read-out: GI; procedure, shortened: as §1
[28] = system: OVCAR-5; experiment: Growth inhibition of human OVCAR5 cells at 10 uM relative to control; assay type: functional; settings: read-out: GI; procedure, shortened: as §1
[29] = system: ACHN; experiment: Growth inhibition of human ACHN cells at 10 uM relative to control; assay type: functional; settings: read-out: GI; procedure, shortened: as §1
[30] = system: SF-295; experiment: Growth inhibition of human SF295 cells at 10 uM relative to control; assay type: functional; settings: read-out: GI; procedure, shortened: as §1
[31] = system: OVCAR-4; experiment: Growth inhibition of human OVCAR4 cells at 10 uM relative to control; assay type: functional; settings: read-out: GI; procedure, shortened: as §1
[32] = system: OVCAR-3; experiment: Growth inhibition of human OVCAR3 cells at 10 uM relative to control; assay type: functional; settings: read-out: GI; procedure, shortened: as §1
[33] = system: A549; experiment: Growth inhibition of human A549 cells at 10 uM relative to control; assay type: functional; settings: read-out: GI; procedure, shortened: as §1
[34] = Growth inhibition of human 786-O cells at 10 uM relative to control; assay type: functional; settings: 786-0, read-out: GI; procedure, shortened: as §1
[35] = system: PC-3; experiment: Growth inhibition of human PC3 cells at 10 uM relative to control; assay type: functional; settings: read-out: GI; procedure, shortened: as §1
[36] = system: SF-539; experiment: Growth inhibition of human SF539 cells at 10 uM relative to control; assay type: functional; settings: read-out: GI; procedure, shortened: as §1
[37] = system: A498; experiment: Growth inhibition of human A498 cells at 10 uM relative to control; assay type: functional; settings: read-out: GI; procedure, shortened: as §1
[38] = system: MDA-MB-435; experiment: Growth inhibition of human MDA-MB-435 cells at 10 uM relative to control; assay type: functional; settings: read-out: GI; procedure, shortened: as §1
[39] = system: UO-31; experiment: Growth inhibition of human UO31 cells at 10 uM relative to control; assay type: functional; settings: read-out: GI; procedure, shortened: as §2
[40] = system: SK-OV-3; experiment: Growth inhibition of human SKOV3 cells at 10 uM relative to control; assay type: functional; settings: read-out: GI; procedure, shortened: as §1
[41] = system: RXF 393; experiment: Growth inhibition of human RXF393 cells at 10 uM relative to control; assay type: functional; settings: read-out: GI; procedure, shortened: as §1
[42] = system: COLO 205; experiment: Growth inhibition of human COLO205 cells at 10 uM relative to control; assay type: functional, cell-based; procedure, shortened: as §1
[43] = system: NCI/ADR-RES; experiment: Growth inhibition of human NCI/ADR-RES cells at 10 uM relative to control; assay type: functional; settings: read-out: GI; procedure, shortened: as §1
[44] = system: SNB-19; experiment: Growth inhibition of human SNB19 cells at 10 uM relative to control; assay type: functional; settings: read-out: GI; procedure, shortened: as §2
[45] = system: NCI-H460; experiment: Growth inhibition of human NCI-H460 cells at 10 uM relative to control; assay type: functional; settings: read-out: GI; procedure, shortened: as §1
[46] = Growth inhibition of human Hs 578T cells at 10 uM relative to control; assay type: functional; settings: read-out: GI; procedure, shortened: as §1
[47] = system: SN12C; experiment: Growth inhibition of human SN12C cells at 10 uM relative to control; assay type: functional; settings: read-out: GI; procedure, shortened: as §2
[48] = system: HCT-116; experiment: Growth inhibition of human HCT116 cells at 10 uM relative to control; assay type: functional; settings: read-out: GI; procedure, shortened: as §1
[49] = system: HL-60(TB); experiment: Growth inhibition of human HL-60(TB) cells at 10 uM relative to control; assay type: functional; settings: read-out: GI
Procedure, shortened: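 Single-dose screen at 10 μM across the 60-cell-line tumour panel. Percent growth inhibition = 100 minus percent growth activity relative to untreated control.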

[50] = system: UACC-257; experiment: Growth inhibition of human UACC257 cells at 10 uM relative to control; assay type: functional; settings: read-out: GI; procedure, shortened: as §2
[51] = system: HCC 2998; experiment: Growth inhibition of human HCC2998 cells at 10 uM relative to control; assay type: functional; settings: read-out: GI; procedure, shortened: as §1
[52] = system: IGROV-1; experiment: Growth inhibition of human IGROV1 cells at 10 uM relative to control; assay type: functional; settings: read-out: GI; procedure, shortened: as §1
[53] = system: SK-MEL-28; experiment: Growth inhibition of human SK-MEL-28 cells at 10 uM relative to control; assay type: functional; settings: read-out: GI; procedure, shortened: as §1
[54] = system: SW-620; experiment: Growth inhibition of human SW620 cells at 10 uM relative to control; assay type: functional; settings: read-out: GI; procedure, shortened: as §2
[55] = system: Mus musculus; experiment: Anticonvulsant activity in mouse assessed as protection against maximal electroshock-induced seizure at 1 mmol/kg, ip administered 30 min prior to maximal electroshock-challenge measured after 60 mins relative to control; assay type: functional
[56] = system: DU-145; experiment: Growth inhibition of human DU145 cells at 10 uM relative to control; assay type: functional; settings: read-out: GI; procedure, shortened: as §1
[57] = system: OVCAR-8; experiment: Growth inhibition of human OVCAR8 cells at 10 uM relative to control; assay type: functional; settings: read-out: GI; procedure, shortened: as §1

Cc1ccccc1-n1c(C)nc2cc(NC(=O)c3ccc(Cl)cc3)ccc2c1=O
inhibition of growth at 10 µM [1]: 36.3%
inhibition of growth at 10 µM [2]: 41.2%
Activity [3]: 0%
inhibition of growth at 10 µM [4]: 71%
inhibition of growth at 10 µM [5]: 26.3%
inhibition of growth at 10 µM [6]: 56.5%
inhibition of growth at 10 µM [7]: 29.3%
inhibition of growth at 10 µM [8]: 3%
inhibition of growth at 10 µM [9]: 21.2%
inhibition of growth at 10 µM [10]: 32.3%
inhibition of growth at 10 µM [11]: 35.7%
inhibition of growth at 10 µM [12]: 12%
inhibition of growth at 10 µM [13]: 55.4%
inhibition of growth at 10 µM [14]: 42.7%
inhibition of growth at 10 µM [15]: 24.4%
Activity [16]: 0%
inhibition of growth at 10 µM [17]: 38.1%
inhibition of growth at 10 µM [18]: 47.3%
inhibition of growth at 10 µM [19]: 57.8%
inhibition of growth at 10 µM [20]: 48.5%
inhibition of growth at 10 µM [21]: 32.3%
inhibition of growth at 10 µM [22]: 32.4%
inhibition of growth at 10 µM [23]: 44.2%
inhibition of growth at 10 µM [24]: 31.6%
inhibition of growth at 10 µM [25]: 6%
inhibition of growth at 10 µM [26]: 99.1%
inhibition of growth at 10 µM [27]: 42.2%
inhibition of growth at 10 µM [28]: 24.1%
inhibition of growth at 10 µM [29]: 52%
inhibition of growth at 10 µM [30]: 40.3%
inhibition of growth at 10 µM [31]: 69.9%
inhibition of growth at 10 µM [32]: 41.1%
inhibition of growth at 10 µM [33]: 27.8%
inhibition of growth at 10 µM [34]: 32.4%
inhibition of growth at 10 µM [35]: 39.8%
inhibition of growth at 10 µM [36]: 31.8%
inhibition of growth at 10 µM [37]: 39.4%
inhibition of growth at 10 µM [38]: 56.4%
inhibition of growth at 10 µM [39]: 22.2%
inhibition of growth at 10 µM [40]: 16.8%
inhibition of growth at 10 µM [41]: 23.2%
growth inhibition (GI) [42]: inactive
inhibition of growth at 10 µM [43]: 17.6%
inhibition of growth at 10 µM [44]: 24.2%
inhibition of growth at 10 µM [45]: 27.5%
inhibition of growth at 10 µM [46]: 17.9%
inhibition of growth at 10 µM [47]: 32.4%
inhibition of growth at 10 µM [48]: 25.2%
inhibition of growth at 10 µM [49]: 35.5%
inhibition of growth at 10 µM [50]: 40.3%
inhibition of growth at 10 µM [51]: 19.1%
inhibition of growth at 10 µM [52]: 21.4%
inhibition of growth at 10 µM [53]: 20.4%
inhibition of growth at 10 µM [54]: 14%
Activity [55]: 50%
inhibition of growth at 10 µM [56]: 12.4%
inhibition of growth at 10 µM [57]: 16%
